Source: ChEMBL document CHEMBL4400554, “Ketamine esters and amides as short-acting anaesthetics: Structure-activity relationships for the side-chain” (Bioorg Med Chem, 2019)

What was measured:
Rattus norvegicus [1] = assay: Analgesic activity in Sprague-Dawley rat assessed as minimal dose for loss of pedal withdrawal reflex at 20 mg/kg/min followed by dose reduction to 6.7 mg/kg/min dosed via infusion; format: functional; conditions: read-out: MED
Method in brief: (§1)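 Rats (230 to 320g) restrained; drug at 10mg/ml infused via marginal tail vein cannula by syringe driver at 20 mg/kg/min until loss of righting reflex and PWR=1. Rate then cut to 6.7 mg/kg/min and titrated up-and-down for 10 min. PWR scored each minute by 1 s firm digital pressure on forepaw. Three rats per study, ketamine as within-group control, randomised order, ≥4 h between runs.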

Rattus norvegicus [2] = assay: Short-acting anaesthetic activity in Sprague-Dawley rat assessed as dose causing loss of righting reflex at 20 mg/kg/min followed by dose reduction to 6.7 mg/kg/min dosed via infusion; format: functional; method in brief: as §1
Rattus norvegicus [3] = assay: Short-acting anaesthetic activity in Sprague-Dawley rat assessed as time for return of righting reflex after infusion stopped at 20 mg/kg/min followed by dose reduction to 6.7 mg/kg/min dosed via infusion; format: functional
Method in brief: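 Rats (230 to 320g) given tail-vein infusion of drug at 10mg/ml, 20 mg/kg/min until LORR and PWR=1, then 6.7 mg/kg/min titrated up-and-down to hold dorsal recumbency and PWR=1 to 10 min before stopping. Time from cessation to return of righting reflex recorded. Three rats per study, ketamine as own control, randomised order, ≥4 h recovery.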

Glutamate NMDA receptor = assay: Displacement of [3H] MK-801 from NMDA glutamate ion channel in Wistar rat brain membranes (minus cerebellum) after 3 hrs by scintillation counting analysis; format: cell membranes
Method in brief: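 Radioligand binding in Wistar rat brain (minus cerebellum) preparations with MK-801 as ligand.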

[4] = target: Glutamate [NMDA] receptor; assay: Binding affinity to NMDA receptor (unknown origin); format: protein-complex assay, Homo sapiens
Method in brief: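 Radioligand binding on Wistar rat brain (minus cerebellum) preparations, MK-801 as ligand, in 5 mM Tris-acetate buffer pH 7.4, 3 h at 25°C; IC50 in µM.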

Compound	minimal effective dose (Rattus norvegicus [1])	EC (Rattus norvegicus [2])	Time (Rattus norvegicus [3])	IC50 (Glutamate NMDA receptor)	Ki [4]
CC(C)OC(=O)CCNC1(c2ccccc2Cl)CCCCC1=O (stereo not drawn)	37 mg/kg	33 mg/kg	83 s	134 µM	
COCCOC(=O)CCCCNC1(c2ccccc2Cl)CCCCC1=O (stereo not drawn)	> 200 mg/kg	>200 mg/kg		19 µM	
CN(C)C(=O)CCNC1(c2ccccc2Cl)CCCCC1=O (stereo not drawn)	113 mg/kg	110 mg/kg	623 s	416 µM	
CN(C)C(=O)CCCCNC1(c2ccccc2Cl)CCCCC1=O (stereo not drawn)	> 200 mg/kg	>200 mg/kg		> 1000 µM	
CCOC(=O)C(C)CCCNC1(c2ccccc2Cl)CCCCC1=O (stereo not drawn)	55 mg/kg	50 mg/kg	260 s	107 µM	
COC(=O)CCCCCNC1(c2ccccc2Cl)CCCCC1=O (stereo not drawn)	> 200 mg/kg	>200 mg/kg		44 µM	
COC(=O)CCCCNC1(c2ccccc2Cl)CCCCC1=O (stereo not drawn)	44 mg/kg	34 mg/kg	99 s	3 µM	
CCOC(=O)CCOCCNC1(c2ccccc2Cl)CCCCC1=O (stereo not drawn)	> 200 mg/kg	>200 mg/kg		87 µM	
COC(=O)C(C)(C)CCCNC1(c2ccccc2Cl)CCCCC1=O (stereo not drawn)	> 200 mg/kg	52 mg/kg	580 s	125 µM	
COC(=O)CCCCCCNC1(c2ccccc2Cl)CCCCC1=O (stereo not drawn)	> 200 mg/kg	>200 mg/kg		51 µM	
CCS(=O)(=O)CCNC1(c2ccccc2Cl)CCCCC1=O (stereo not drawn)	> 200 mg/kg	>200 mg/kg		> 1000 µM	
CC(C)NC(=O)CCNC1(c2ccccc2Cl)CCCCC1=O (stereo not drawn)	> 200 mg/kg	82 mg/kg	82 s	58 µM	
COC(=O)COCCNC1(c2ccccc2Cl)CCCCC1=O (stereo not drawn)	> 200 mg/kg	>200 mg/kg		13 µM	
CC(C)OC(=O)CNC1(c2ccccc2Cl)CCCCC1=O (stereo not drawn)	> 200 mg/kg	>200 mg/kg		45 µM	
CNC(=O)CCNC1(c2ccccc2Cl)CCCCC1=O (stereo not drawn)	> 200 mg/kg	58 mg/kg	85 s	73 µM	
CNC(=O)CCCCNC1(c2ccccc2Cl)CCCCC1=O (stereo not drawn)	> 200 mg/kg	83 mg/kg	125 s	77 µM	
CCNC(=O)CCNC1(c2ccccc2Cl)CCCCC1=O (stereo not drawn)	139 mg/kg	112 mg/kg	237 s	935 µM	
NC(=O)CCNC1(c2ccccc2Cl)CCCCC1=O (stereo not drawn)	> 200 mg/kg	>200 mg/kg		500 µM	
O=C1CCCCC1(NCCCN1CCCCC1)c1ccccc1Cl (stereo not drawn)	130 mg/kg	67 mg/kg	556 s	41 µM	
COC(=O)CNC1(c2ccccc2Cl)CCCCC1=O (stereo not drawn)	> 200 mg/kg	>200 mg/kg		308 µM	
O=C(CCNC1(c2ccccc2Cl)CCCCC1=O)Oc1ccccc1 (stereo not drawn)	> 200 mg/kg	>200 mg/kg		73 µM	
CNC1(c2ccccc2Cl)CCCCC1=O (stereo not drawn) [KETAMINE]	28 mg/kg	23 mg/kg	1075 s	0.7 µM	1.9 µM
